High-throughput results: PubChem BioAssay, several laboratories
ABCG2 block: ABCG2 efflux pump inhibitors, primary screen, multiplex with ABCB1, IgMXP3 cells, flow cytometry | Broad substrate specificity ATP-binding cassette transporter ABCG2 (Homo sapiens), Q9UNQ0 | JC-1 efflux | inhibition, % at 6.6 µM | hit rate 0.1% among 190,000;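 active = inhibition above 80%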;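 note: 0% = DMSO and 100% = nicardipine control wells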
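Test system: IgMXP3 cells (ABCG2) mixed with DDAO far-red-labelled CCRF-Adr cells (ABCB1). Reagent: JC-1 transporter substrate. Compound dosing: single test compound dose, 6.6 µM final. Times: 10 min compound exposure, 25 °C. Detection: flow cytometry of retained JC-1 fluorescence. Read-out basis: efflux inhibition in percent versus controls. Controls: nicardipine and DMSO wells.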
WT yeast gro inh: growth inhibition of WT strain, primary screen, mitochondrial fusion inhibitor project, WT and mutant strains, chemical genetic | mitochondrial fusion phenotypic screen | inhibition, % at 10 µM | hit rate 2.1% among 190,000 | AID 1362, 2008; in the data active = inhibition above about 58%; tested in S. cerevisiae
MEKK2wt PB1 HTS: modulators of MEK5 binding to wildtype MEKK2, primary screen, biochemical, multiplex bead flow cytometry, Alexa488-MEK5. Mitogen-activated protein kinase kinase kinase 2 (Homo sapiens), Q9Y2U5. Alexa488-MEK5 binding to MEKK2 WT; actives lie on both sides. binding response (% of control), % at 10 µM. hit rate 1.1% among 290,000. AID 1531, 2009; in the data active = binding response below about 67% or above about 130%
MEKK3 PB1 HTS: modulators of MEKK3-MEK5 PB1 binding, primary screen, biochemical, wildtype MEKK3, multiplex bead flow cytometry, Alexa488-MEK5; Mitogen-activated protein kinase kinase kinase 3 (Homo sapiens), Q99759; bead-based flow cytometry, Alexa488-MEK5 binding to MEKK3; actives lie on both sides; 0 = blocked by unlabeled MEK5, 100 = vehicle; binding response (% of control), % at 10 µM; hit rate 1.4% among 290,000; AID 1529, 2009;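 active = binding response more than 3 SD above or below the average of its plate-row segment, actives on both sides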;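 note: Alexa488 bead fluorescence after subtracting the streptavidin-only scavenger bead signal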
ABCB1 inh: ABCB1 efflux pump inhibitors, primary screen, cell-based, multiplex, flow cytometry, ABCG2 counter-screen; ATP-dependent translocase ABCB1 (Homo sapiens), P08183; CCRF-Adr cells, JC-1 efflux; inhibition, % at 6.6 µM; hit rate 0.067% among 190,000; in the data active = inhibition above about 40%;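 note: 0% = vehicle and 100% = reference inhibitor; higher value means more JC-1 retained so stronger ABCB1 efflux block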
MEKK2 mut-MEK5: MEK5 binding signal on mutant MEKK2 PB1, primary screen, biochemical, multiplex bead flow cytometry, Alexa488-MEK5; Alexa488-MEK5 binding to MEKK2 mutant; hit rate 0.35% among 290,000; percent response, % at 10 µM; in the data active = percent response above about 24%, passing the limit was not always enough
MEKK2wt confirm: modulators of MEK5 binding to wildtype MEKK2, confirmation, biochemical, single concentration, multiplex bead flow cytometry; shares compounds with MEKK3 PB1 HTS; binding response (% of control), % at 10 µM; Alexa488-MEK5 binding to MEKK2 WT; actives lie on both sides; hit rate 2.4% among 5,900; in the data active = binding response below about 16% or above about 210%; inactive = in between
MEKK2mut-MEK5: mutant MEKK2 PB1-MEK5 binding signal retest – biochemical, single concentration, multiplex bead flow cytometry, confirmation | percent response, % at 10 µM | shares compounds with MEKK3 PB1 HTS | Alexa488-MEK5 binding to MEKK2 mutant | hit rate 2% among 5,900; in the data active = percent response mostly above about 71%, no sharp cut-off; inactive = mostly below about 38%;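 note: higher means compound restores mutant binding toward wildtype level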
MEKK3-MEK5 inh: MEKK3 wild-type PB1 binding to MEK5, inhibitors, confirmation, biochemical, bead multiplex flow cytometry, single concentration, wildtype; shares compounds with MEKK3 PB1 HTS; Alexa488-MEK5 binding to MEKK3; stronger effect = lower value; binding response (% of control), % at 10 µM; hit rate 1.8% among 5,900; AID 1894, 2009;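 active = binding response below 72% of control, or above a set upper limit, though filed actives all read lower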;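 note: 100% = DMSO only wells and 0% = binding blocked by excess unlabeled MEK5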
Starred values were filed as active, the others as inactive; nt = not tested or not shown; [ ] = another dose, or the depositor's remark. Rows were chosen to be rich in hits. Some 3.5% of all compounds tested hit in one or more screens of this group.

SMILES | ABCG2 block | WT yeast gro inh | MEKK2wt PB1 HTS | MEKK3 PB1 HTS | ABCB1 inh | MEKK2 mut-MEK5 | MEKK2wt confirm | MEKK2mut-MEK5 | MEKK3-MEK5 inh
Cc1ccc(-c2c[n+](CC(=O)Nc3nc(-c4ccccc4)cs3)c3n2CCC3)cc1 | nt | nt | 183* | 103 | nt | 47 | 174 | 68 | 108
C[C@]12CCC3C(CC[C@H]4CCCC[C@]34C)C1CC[C@@]2(O)CNCCO (stereo partly drawn) | nt | nt | 139* | 105 | nt | 27* | 130 | 20 | 107
CN(C)CCCn1c(SCC(=O)N2c3ccccc3Sc3ccccc32)nc2ccccc2c1=O | -5 | 80 | 166* | 103 | 7 | 45 | 157 | 25 | 102
O=[N+]([O-])c1ccc2nnn(O)c2c1 | 7 | 6 | 91 | 87 | 1 | -2 | nt | nt | nt
CCN1CCN(c2ccc(S(=O)(=O)N3CCCCC3)cc2NC(=O)/C=C/c2cc(OC)ccc2OC)CC1 | nt | nt | 174* | 106 | nt | 25* | 165 | 38 | 95
COc1cc(CNC2CCCC2)cc(Cl)c1OCc1ccc(F)cc1 | 1 | 37 | 126 | 98 | 1 | 25* | 127 | 10 | 104
C#CCOCCOCCOCCNc1nc(N2CCN(C(=O)[C@H]([C@@H](C)CC)n3cc([C@@H](N)CO)nn3)CC2)nc(N2CCN(C(=O)[C@H]([C@@H](C)CC)n3cc([C@@H](N)CC(C)C)nn3)CC2)n1 | -1 | 2 | 139* | 112 | 0 | 27 | 115 | 6 | 101
Cc1ccc2c(c1)c1c3n2CCN(CC(O)CNC(C)C)C3CCC1 (stereo not drawn) | nt | nt | 169* | 107 | nt | 12 | 119 | 4 | 98
CCNc1nc(N2CCCCC2)nc(-n2nnc(C(=O)OCC)c2C)n1 | 12 | 15 | 61*[inhibitor] | 60*[inhibitor] | 2 | -12 | 67 | 0 | 101
C/C(=N\NC(=O)c1cccc(S(=O)(=O)N2CCOCC2)c1)c1cc2ccccc2o1 | nt | nt | 111 | 104 | nt | 9 | nt | nt | nt
Cc1nc(Nc2nc(CSc3ccc(Cl)cc3)cc(=O)[nH]2)nc2ccccc12 | 14 | 8 | 104 | 132* | 3 | 0 | 104 | 2 | 105
COc1ccc(C(=O)N=C2SC3CS(=O)(=O)CC3N2Cc2ccc(F)cc2)cc1 (stereo not drawn) | nt | nt | 92 | 96 | nt | -7 | nt | nt | nt
Nc1cc(=O)[nH]c(SCC(=O)Nc2cc([N+](=O)[O-])ccc2Cl)n1 | 5 | -15 | 117 | 138* | 1 | 4 | 101 | 2 | 103
Cc1cc(C)nc(N2CCN(c3ccc(F)cc3)CC2)n1 | nt | nt | 109 | 103 | nt | 3 | nt | nt | nt
COc1ccc(OCCC(=O)N2CCN(C)CC2)cc1 | nt | nt | 113 | 114 | nt | 25* | 103 | 0 | 102
CCOC(=O)c1sc(NC(=O)c2ccc(S(=O)(=O)N3CCCCCC3)cc2)nc1-c1ccccc1 | -2 | 8 | 89 | 96 | 0 | -7 | nt | nt | nt
Cc1ccc(S(=O)(=O)/C(C#N)=C/c2c(N3CCC(C(N)=O)CC3)nc3ccccn3c2=O)cc1 | 5 | -15 | 95 | 102 | 0 | -2 | nt | nt | nt
CCc1c(C)nc2ncnn2c1N1CCC(C(=O)NCc2cccs2)CC1 | 5 | 5 | 6.0*[inhibitor] | 3.0*[inhibitor] | -1 | -46 | 93 | -8 | 93
Cc1cc(C(=O)Nc2ccccc2)oc(=O)c1 | nt | nt | 66 | 49*[inhibitor] | nt | -25 | 99 | -7 | 91
CSCC[C@H](N)C(=O)N1CCC(C(=O)N[C@H](C)C(=O)Nc2ccc(C(C)C)cc2)CC1 | nt | nt | 102 | 103 | nt | 2 | nt | nt | nt
CCOc1ccc(C(=O)N/N=C/c2c(C)[nH]c(=O)[nH]c2=O)cc1 | nt | nt | 113 | 120 | nt | 21 | nt | nt | nt
COc1cc(-c2nc3ccc4ccccc4c3c3c2CCC3)cc(OC)c1OC | 8 | 0 | 87 | 87 | 2 | -4 | nt | nt | nt
CC1CN(CCCCOc2ccc(C(C)C)cc2)CC(C)O1 (stereo not drawn) | 7 | 24 | 2.0*[inhibitor] | 2.0*[inhibitor] | 0 | -15 | 104 | 4 | 103
Cn1c(=O)n(C)c2cc(S(=O)(=O)NCCOCCO)ccc21 | 0 | -7 | -1.0*[inhibitor] | 2.0*[inhibitor] | 0 | -27 | 103 | 2 | 102
CCCNC(=O)c1ccc(C2SCC(=O)N2CCc2ccccc2)cc1 (stereo not drawn) | 1 | -14 | 99 | 99 | 4 | 1 | nt | nt | nt
SMILES | ABCG2 block | WT yeast gro inh | MEKK2wt PB1 HTS | MEKK3 PB1 HTS | ABCB1 inh | MEKK2 mut-MEK5 | MEKK2wt confirm | MEKK2mut-MEK5 | MEKK3-MEK5 inh
CCN(Cc1ccccc1)C(=O)CCc1nc(-c2ccc(C)cc2)no1 | 23 | 22 | 106 | 106 | 1 | 21 | nt | nt | nt
O=C(CCNC(=O)c1ccccc1)Nc1ccc(F)c(Cl)c1 | 0 | -4 | 108 | 138* | 0 | 1 | 103 | 5 | 102
Cc1cccn2c(NC(=O)c3cccs3)c(-c3ccccc3)nc12 | -3 | 6 | 107 | 138* | 1 | 1 | 101 | 3 | 104
CC(C)c1ccc(N2C(=O)CC(Sc3ncn[nH]3)C2=O)cc1 (stereo not drawn) | 3 | 15 | 112 | 107 | 0 | 4 | nt | nt | nt
CCCCNC(=S)Nc1ccc(C(F)(F)F)cc1 | 2 | 34 | 90 | 75*[inhibitor] | 0 | -3 | 101 | 1 | 100
CSc1cccc(-n2ccc(=O)c(C)c2C)c1 | nt | nt | 108 | 107 | nt | 11 | nt | nt | nt
CCOCCCNc1ccc(N2C(=O)CCCC2=O)cc1[N+](=O)[O-] | nt | nt | 113 | 107 | nt | 9 | nt | nt | nt
C[C@H](NC(=O)c1nc[nH]c1C(=O)NC1CCN(C(=O)OC(C)(C)C)CC1)C(=O)OC(C)(C)C | 5 | 12 | -5.0*[inhibitor] | 1.0*[inhibitor] | 11 | -44 | 101 | -2 | 99
O=C(CCS(=O)(=O)Cc1ccccc1)Nc1ncc([N+](=O)[O-])s1 | nt | nt | 102 | 100 | nt | 2 | nt | nt | nt
